From ChEMBL document CHEMBL2434866, “Synthesis, antibacterial and antioxidant activities of new 1-alkyl-4-(1-alkyl-4-oxo-1,4-dihydroquinolin-2-yl)pyridinium bromides” (2013)
Calls of active or inactive are those of the source. The rule behind the calls is not given here.

How the values were obtained:
[1] = Antioxidant activity assessed as trolox equivalent of ferric ion reducing activity using fe2+-TPTZ at 1 mg/ml after 20 mins by FRAP assay; type: functional
Procedure, shortened: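 Sample at 1 mg/mL was mixed with reagent, kept 20 min at room temperature, and read at 595 nm against a water blank. Triplicates were corrected for reagent and sample blanks. TEAC came from a five-point Trolox calibration curve.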

[2] = tested on: Radical scavenging activity; test: Antioxidant activity assessed as DPPH radical scavenging activity after 50 mins; type: functional
Procedure, shortened: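 DPPH• in methanol was mixed 1:1 with sample at five final concentrations (6.25–100.00), vortexed, and kept 50 min at room temperature. Absorbance was read at 517 nm and plotted against concentration, with reagent-blank and solvent controls. SC50 was read from the graph as the concentration halving the initial DPPH•.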

Proteus vulgaris [3] = test: Antibacterial activity against Proteus vulgaris ATCC 13315 assessed as growth inhibition after 18 to 24 hrs by microdilution assay; type: functional
Procedure, shortened: (§1)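 Broth microdilution MIC in LB medium at pH 7.2. Compounds came from DMSO stocks and were serially diluted from 1000 to 7.8 (final). Inoculum was mid-log cells diluted to OD600 0.004 (about 5 × 10^5 CFU/mL). Plates were incubated at 37 °C for 18–24 h. MIC was the last dilution without visible turbidity. Controls were DMSO solvent, medium ± antibiotic, and ampicillin.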

Pseudomonas aeruginosa [4] = test: Antibacterial activity against Pseudomonas aeruginosa ATCC 27853 assessed as growth inhibition after 18 to 24 hrs by microdilution assay; type: functional; procedure, shortened: as §1
Klebsiella pneumoniae [5] = test: Antibacterial activity against Klebsiella pneumoniae ATCC 13883 assessed as growth inhibition after 18 to 24 hrs by microdilution assay; type: functional; procedure, shortened: as §1
Enterococcus faecalis [6] = test: Antibacterial activity against Enterococcus faecalis ATCC 29212 assessed as growth inhibition after 18 to 24 hrs by microdilution assay; type: functional; procedure, shortened: as §1
Bacillus spizizenii [7] = test: Antibacterial activity against Bacillus subtilis ATCC 6633 assessed as growth inhibition after 18 to 24 hrs by microdilution assay; type: functional; procedure, shortened: as §1
Staphylococcus aureus [8] = test: Antibacterial activity against Staphylococcus aureus ATCC 25923 assessed as growth inhibition after 18 to 24 hrs by microdilution assay; type: functional; procedure, shortened: as §1
Proteus vulgaris [9] = test: Antibacterial activity against Proteus vulgaris ATCC 13315 assessed as growth inhibition at 100 ug/mL after 18 to 24 hrs by microdilution assay; type: functional, organism-based
Pseudomonas aeruginosa [10] = test: Antibacterial activity against Pseudomonas aeruginosa ATCC 27853 assessed as growth inhibition at 100 ug/mL after 18 to 24 hrs by microdilution assay; type: functional, organism-based
Klebsiella pneumoniae [11] = test: Antibacterial activity against Klebsiella pneumoniae ATCC 13883 assessed as growth inhibition at 100 ug/mL after 18 to 24 hrs by microdilution assay; type: functional, organism-based
Staphylococcus aureus [12] = test: Antibacterial activity against Staphylococcus aureus ATCC 25923 assessed as growth inhibition at 100 ug/mL after 18 to 24 hrs by microdilution assay; type: functional, organism-based
Enterococcus faecalis [13] = test: Antibacterial activity against Enterococcus faecalis ATCC 29212 assessed as growth inhibition at 100 ug/mL after 18 to 24 hrs by microdilution assay; type: functional, organism-based
Bacillus spizizenii [14] = test: Antibacterial activity against Bacillus subtilis ATCC 6633 assessed as growth inhibition at 100 ug/mL after 18 to 24 hrs by microdilution assay; type: functional

MIC (Proteus vulgaris [3]) | MIC (Pseudomonas aeruginosa [4]) | MIC (Klebsiella pneumoniae [5]) | MIC (Enterococcus faecalis [6]) | MIC (Bacillus spizizenii [7]) | MIC (Staphylococcus aureus [8]) | SMILES | Activity [1] | SC50 [2] | growth inhibition (GI) (Proteus vulgaris [9]) | growth inhibition (GI) (Pseudomonas aeruginosa [10]) | growth inhibition (GI) (Klebsiella pneumoniae [11]) | growth inhibition (GI) (Staphylococcus aureus [12]) | growth inhibition (GI) (Enterococcus faecalis [13]) | growth inhibition (GI) (Bacillus spizizenii [14])
31.2 µg/mL | 62.5 µg/mL | 125 µg/mL | 125 µg/mL | 125 µg/mL | 62.5 µg/mL | CCCCCCCCCCCn1c(-c2cc[n+](CCCCCCCCCCC)cc2)cc(=O)c2ccccc21.[Br-] | 44 equiv | 72 µg/mL |  |  |  |  |  | 
125 µg/mL | 125 µg/mL | 125 µg/mL | 125 µg/mL | 250 µg/mL | 125 µg/mL | CCCCCCCCCCCCn1c(-c2cc[n+](CCCCCCCCCCCC)cc2)cc(=O)c2ccccc21.[Br-] | 39 equiv | 82 µg/mL |  |  |  |  |  | 
500 µg/mL | 500 µg/mL | 500 µg/mL | 250 µg/mL | 500 µg/mL | 500 µg/mL | CCCCCCCCCCCCCCn1c(-c2cc[n+](CCCCCCCCCCCCCC)cc2)cc(=O)c2ccccc21.[Br-] | 14 equiv | 72 µg/mL |  |  |  |  |  | 
62.5 µg/mL | 31.2 µg/mL | 62.5 µg/mL | 125 µg/mL | 62.5 µg/mL | 62.5 µg/mL | CCCCCCCCCCn1c(-c2cc[n+](CCCCCCCCCC)cc2)cc(=O)c2ccccc21.[Br-] | 40 equiv | 78 µg/mL |  |  |  |  |  | 
250 µg/mL | 250 µg/mL | 250 µg/mL | 250 µg/mL | 250 µg/mL | 250 µg/mL | CCCCCCCCCCCCCn1c(-c2cc[n+](CCCCCCCCCCCCC)cc2)cc(=O)c2ccccc21.[Br-] | 53 equiv | 45 µg/mL |  |  |  |  |  | 
500 µg/mL | 500 µg/mL | 250 µg/mL | 250 µg/mL | 500 µg/mL | 500 µg/mL | CCCCCCCCCCCCCCCn1c(-c2cc[n+](CCCCCCCCCCCCCCC)cc2)cc(=O)c2ccccc21.[Br-] | 66 equiv | 133 µg/mL |  |  |  |  |  | 

Further lines, the compound ahead of its results:

SMILES | MIC (Proteus vulgaris [3]) | MIC (Pseudomonas aeruginosa [4]) | MIC (Klebsiella pneumoniae [5]) | MIC (Enterococcus faecalis [6]) | MIC (Bacillus spizizenii [7]) | MIC (Staphylococcus aureus [8]) | Activity [1] | SC50 [2] | growth inhibition (GI) (Proteus vulgaris [9]) | growth inhibition (GI) (Pseudomonas aeruginosa [10]) | growth inhibition (GI) (Klebsiella pneumoniae [11]) | growth inhibition (GI) (Staphylococcus aureus [12]) | growth inhibition (GI) (Enterococcus faecalis [13]) | growth inhibition (GI) (Bacillus spizizenii [14])
CCCCCCCn1c(-c2cc[n+](CCCCCCC)cc2)cc(=O)c2ccccc21.[Br-] | 125 µg/mL | 62.5 µg/mL | 62.5 µg/mL | 62.5 µg/mL | 62.5 µg/mL | 31.2 µg/mL | 59 equiv | 56 µg/mL |  |  |  |  |  | 
Nc1ccccc1C(=O)/C=C/c1ccncc1 |  |  |  |  |  |  | 43 equiv | 130 µg/mL |  |  |  |  |  | 
CC1(C)S[C@@H]2[C@H](NC(=O)[C@H](N)c3ccccc3)C(=O)N2[C@H]1C(=O)O |  |  |  |  |  |  |  |  | Active | Active | Active | Active | Active | Active
CCCCCn1c(-c2cc[n+](CCCCC)cc2)cc(=O)c2ccccc21.[Br-] | 62.5 µg/mL | 15.6 µg/mL | 31.2 µg/mL | 62.5 µg/mL | 62.5 µg/mL | 15.6 µg/mL | 94 equiv | 112 µg/mL |  |  |  |  |  | 
O=c1cc(-c2ccncc2)[nH]c2ccccc12 |  |  |  |  |  |  | 46 equiv | 133 µg/mL |  |  |  |  |  | 
CCCCCCCCCn1c(-c2cc[n+](CCCCCCCCC)cc2)cc(=O)c2ccccc21.[Br-] | 31.2 µg/mL | 62.5 µg/mL | 31.2 µg/mL | 62.5 µg/mL | 62.5 µg/mL | 31.2 µg/mL | 59 equiv | 55 µg/mL |  |  |  |  |  | 
CCCCCCCCn1c(-c2cc[n+](CCCCCCCC)cc2)cc(=O)c2ccccc21.[Br-] | 31.2 µg/mL | 31.2 µg/mL | 31.2 µg/mL | 62.5 µg/mL | 31.2 µg/mL | 15.6 µg/mL | 59 equiv | 85 µg/mL |  |  |  |  |  | 
CCCCCCn1c(-c2cc[n+](CCCCCC)cc2)cc(=O)c2ccccc21.[Br-] | 62.5 µg/mL | 7.8 µg/mL | 15.6 µg/mL | 31.2 µg/mL | 31.2 µg/mL | 7.8 µg/mL | 141 equiv | 56 µg/mL |  |  |  |  |  | 
